Results on seven molecules are retold here after publication PMC3961564 (The Journal of investigative dermatology, 2013).

One assay addresses P3 (FN1853-1877) (human). As to the kind of experiment: radioligand binding.
Assay [1] has as its target FN668-704, second half of anastellin, with cysteine at the C-terminus (human). The assay can be described thus: radioligand binding.
The target of assay [2] is anastellin (FN630-704) with a Cys-tag at the C-terminus (human). The assay can be described thus: radioligand binding.
A further assay addresses P4 (FN2043-2076) (human). The assay can be described thus: radioligand binding.
The subject of another assay is FN-null fibroblasts. As to the kind of experiment: FN-null cell survival on CBD/14 with peptide in solution. To be noted: serum-free DMEM, 1nM PDGF-BB, 3d, viable cells counted. Type of assay: cell-based, mouse. The method in brief:
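Mouse FN-null fibroblasts were maintained in DMEM with 10% FBS. 96-well plates were precoated with 0.125μM GST-tagged CBD/14, blocked with 2% BSA for 2h and washed. Cells were seeded at 4,000/well for 4h at 37°C in serum-free DMEM, and BSA medium with soluble test compound ±1nM PDGF-BB was added. After 3d at 37°C, viable spread cells were counted in five 10x fields in three replicate wells (mean ± SD, n=15).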

In another assay the test system is cell growth. To be noted: RWRPK by itself; ref Hocking et al., 2008; cited from earlier work.
Assay [3] deals with Recombinant PDGF-BB (platelet-derived growth factor-BB) (UniProt P01127). The assay can be described thus: SPR.
The target of assay [4] is 125I-PDGF-BB (125I-radiolabeled platelet-derived growth factor-BB) (UniProt P01127 82-190, 125I label (site not stated)). As to the kind of experiment: radioligand binding.
Chain of 125I-PDGF-BB (125I-radiolabeled platelet-derived growth factor-BB) (UniProt P01127 82-190, 125I label (site not stated)) (P01127 82-190): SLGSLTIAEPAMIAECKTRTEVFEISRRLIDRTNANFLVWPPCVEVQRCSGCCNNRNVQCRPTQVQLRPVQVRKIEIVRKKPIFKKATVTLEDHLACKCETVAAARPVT

Chain of Recombinant PDGF-BB (platelet-derived growth factor-BB) (P01127 82-190): as above

For “125I-PDGF-BB (125I-radiolabeled platelet-derived growth factor-BB) (from UniProt P01127 82-190) (ligand)”, the Kd (usually the constant that tells how readily two partners part at equilibrium) with P3 (FN1853-1877) (human) was 87 nM; in assay [1] it was 80 nM; in assay [2] it was 90 nM; in the assay with P4 (FN2043-2076) (human), 56 nM.
For QPSHISKYILRWRPK [Peptide P5], in the assay on FN-null fibroblasts, the “FN-null cell survival on CBD/14, peptide in solution” value is recorded as “promoted PDGF-BB survival signals”.
Still for that read-out and setting: then QWNAPQPSHISKYILRWRPK [Peptide P11], with “promoted PDGF-BB survival signals”.
For RWRPK, the “Cell growth” value in the assay with cell growth is “inhibits cell growth”. Moreover, in the assay with FN-null fibroblasts, the “FN-null cell survival on CBD/14, peptide in solution” value is given as “does not collaborate with PDGF-BB”.
Consider “anastellin (FN630-704) with a Cys-tag at the C-terminus (domain or fragment)”, for which the Kd in assay [3] came to 22.9 nM.

B1: P2 (FN680-704) (peptide)
peptide: QLISHQQYGHQEVTRFDFTTTSTST
Molecule B1 yielded a Kd in assay [4] of 110 nM.

B2: P1 (FN634-658) (peptide)
peptide: QPSHISKYILRWRPKNSVGRWKEAT
With B2, in assay [4], the Kd came to 250 nM.
